{"source": "ChEMBL document CHEMBL2331356", "about": "“Synthesis of gatifloxacin derivatives and their biological activities against Mycobacterium leprae and Mycobacterium tuberculosis” (Bioorg Med Chem, 2013)", "key": {"[1]": {"target": "DNA gyrase subunit A/DNA gyrase subunit B (Mycobacterium tuberculosis (strain ATCC 25618 / H37Rv), UniProt P9WG45+P9WG47)", "test": "Inhibition of Mycobacterium tuberculosis DNA gyrase GyrA/GyrB assessed as reduction of enzyme supercoiling activity using relaxed pBR322 DNA substrate incubated for 1 hr at 37 degC by ethidium bromide based gel electrophoresis"}, "[2]": {"system": "Mycobacterium leprae", "test": "Inhibition of Mycobacterium leprae wild type DNA gyrase GyrA/GyrB-mediated DNA cleavable complex formation assessed as compound concentration inducing 25% DNA cleavage using relaxed pBR322 DNA substrate incubated for 1 hr at 30 degC by agarose gel electrophoresis"}, "[3]": {"system": "Mycobacterium leprae", "test": "Inhibition of Mycobacterium leprae DNA gyrase GyrA/GyrB assessed as reduction of enzyme supercoiling activity using relaxed pBR322 DNA substrate incubated for 2 hrs at 30 degC by ethidium bromide based gel electrophoresis"}, "[4]": {"system": "Mycobacterium tuberculosis", "test": "Antimicrobial activity against Mycobacterium tuberculosis H37Rv assessed as drug concentration causing =<1% […] bacterial growth incubated for 21 to 30 days by proportion method", "assay_type": "functional", "in_short": "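H37Rv grown on Löwenstein-Jensen medium; 10³ and 10⁵ CFU spread on 7H11 agar with 10% OADC containing serial twofold compound dilutions. Colonies counted after 21–30 days at 37 °C. […] Compounds dissolved in DMSO or NaOH.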"}, "[5]": {"system": "Mycobacterium leprae [G89C]"}, "[6]": {"system": "Mycobacterium leprae [A91V]", "test": "Inhibition of Mycobacterium leprae […] DNA gyrase GyrA/GyrB A91V mutant-mediated DNA cleavable complex formation assessed as compound concentration inducing 25% DNA cleavage using relaxed pBR322 DNA substrate incubated for 1 hr at 30 degC by agarose gel electrophoresis"}}, "note": "The source made the active and inactive calls. No cut-off for these calls is given here."}
{"smiles": "CCOC(=O)C1CN(c2c(F)cc3c(=O)c(C(=O)O)cn(C4CC4)c3c2OC)CCN1", "note": "(stereo not drawn)", "values": [{"measurement": "IC50", "setting": "[1]", "value": 48.5, "unit": "µM"}, {"measurement": "CC25", "setting": "[2]", "value": 80, "unit": "µg/mL"}, {"measurement": "IC50", "setting": "[3]", "value": 17, "unit": "µg/mL"}, {"measurement": "MIC", "setting": "[4]", "value": "> 32", "unit": "µg/mL"}, {"measurement": "CC25", "setting": "[5]", "value": "inactive"}]}
{"smiles": "CCN1CCN(c2c(F)cc3c(=O)c(C(=O)O)cn(C4CC4)c3c2OC)CC1C(=O)O", "note": "(stereo not drawn)", "values": [{"measurement": "IC50", "setting": "[1]", "value": 201, "unit": "µM"}, {"measurement": "CC25", "setting": "[2]", "value": ">240", "unit": "µg/mL"}, {"measurement": "IC50", "setting": "[3]", "value": 55, "unit": "µg/mL"}, {"measurement": "MIC", "setting": "[4]", "value": 32, "unit": "µg/mL"}, {"measurement": "CC25", "setting": "[5]", "value": "inactive"}]}
{"smiles": "CCOC(=O)C1CN(c2cc3c(cc2F)c(=O)c(C(=O)O)cn3C2CC2)CCN1", "note": "(stereo not drawn)", "values": [{"measurement": "IC50", "setting": "[1]", "value": 66.9, "unit": "µM"}, {"measurement": "CC25", "setting": "[2]", "value": 20, "unit": "µg/mL"}, {"measurement": "IC50", "setting": "[3]", "value": 20, "unit": "µg/mL"}, {"measurement": "MIC", "setting": "[4]", "value": 4, "unit": "µg/mL"}, {"measurement": "CC25", "setting": "[5]", "value": "inactive"}]}
{"smiles": "O=C(O)c1cn(C2CC2)c2cc(N3CCNCC3)c(F)cc2c1=O", "note": "[CIPROFLOXACIN]", "values": [{"measurement": "IC50", "setting": "[3]", "value": 2, "unit": "µg/mL"}, {"measurement": "MIC", "setting": "[4]", "value": 0.5, "unit": "µg/mL"}, {"measurement": "CC25", "setting": "[5]", "value": "inactive"}]}
{"smiles": "CCN1CCN(c2cc3c(cc2F)c(=O)c(C(=O)O)cn3C2CC2)CC1C(=O)O", "note": "(stereo not drawn)", "values": [{"measurement": "IC50", "setting": "[1]", "value": 119, "unit": "µM"}, {"measurement": "CC25", "setting": "[6]", "value": "inactive"}, {"measurement": "CC25", "setting": "[2]", "value": ">240", "unit": "µg/mL"}, {"measurement": "IC50", "setting": "[3]", "value": 35, "unit": "µg/mL"}, {"measurement": "MIC", "setting": "[4]", "value": 32, "unit": "µg/mL"}, {"measurement": "CC25", "setting": "[5]", "value": "inactive"}]}
{"smiles": "CCCCNC(=O)OCC1CN(c2c(F)cc3c(=O)c(C(=O)O)cn(C4CC4)c3c2OC)CCN1", "note": "(stereo not drawn)", "values": [{"measurement": "IC50", "setting": "[1]", "value": 34.7, "unit": "µM"}, {"measurement": "CC25", "setting": "[2]", "value": 10, "unit": "µg/mL"}, {"measurement": "IC50", "setting": "[3]", "value": 10, "unit": "µg/mL"}, {"measurement": "MIC", "setting": "[4]", "value": 8, "unit": "µg/mL"}, {"measurement": "CC25", "setting": "[5]", "value": "inactive"}]}
{"smiles": "CCN(CC)C(=O)OCC1CN(c2cc3c(cc2F)c(=O)c(C(=O)O)cn3C2CC2)CCN1", "note": "(stereo not drawn)", "values": [{"measurement": "IC50", "setting": "[1]", "value": 575, "unit": "µM"}, {"measurement": "CC25", "setting": "[6]", "value": "inactive"}, {"measurement": "CC25", "setting": "[2]", "value": ">240", "unit": "µg/mL"}, {"measurement": "IC50", "setting": "[3]", "value": 118, "unit": "µg/mL"}, {"measurement": "MIC", "setting": "[4]", "value": 128, "unit": "µg/mL"}, {"measurement": "CC25", "setting": "[5]", "value": "inactive"}]}
{"smiles": "COc1c(N2C[C@@H]3CCCN[C@@H]3C2)c(F)cc2c(=O)c(C(=O)O)cn(C3CC3)c12", "note": "[MOXIFLOXACIN]", "values": [{"measurement": "MIC", "setting": "[4]", "value": 0.5, "unit": "µg/mL"}, {"measurement": "CC25", "setting": "[5]", "value": "inactive"}]}
{"smiles": "COc1c(N2CCNC(C)C2)c(F)cc2c(=O)c(C(=O)O)cn(C3CC3)c12", "note": "(stereo not drawn) [GATIFLOXACIN]", "values": [{"measurement": "IC50", "setting": "[1]", "value": 7.99, "unit": "µM"}, {"measurement": "CC25", "setting": "[2]", "value": 1, "unit": "µg/mL"}, {"measurement": "IC50", "setting": "[3]", "value": 3, "unit": "µg/mL"}, {"measurement": "MIC", "setting": "[4]", "value": 0.125, "unit": "µg/mL"}, {"measurement": "CC25", "setting": "[5]", "value": "inactive"}]}
{"smiles": "CC1COc2c(N3CCN(C)CC3)c(F)cc3c(=O)c(C(=O)O)cn1c23", "note": "(stereo not drawn) [OFLOXACIN]", "values": [{"measurement": "IC50", "setting": "[1]", "value": 16.6, "unit": "µM"}, {"measurement": "CC25", "setting": "[2]", "value": 10, "unit": "µg/mL"}, {"measurement": "IC50", "setting": "[3]", "value": 8, "unit": "µg/mL"}, {"measurement": "MIC", "setting": "[4]", "value": 1, "unit": "µg/mL"}, {"measurement": "CC25", "setting": "[5]", "value": "inactive"}]}
{"smiles": "COc1c(N2CCNC(C(=O)O)C2)c(F)cc2c(=O)c(C(=O)O)cn(C3CC3)c12", "note": "(stereo not drawn)", "values": [{"measurement": "IC50", "setting": "[1]", "value": 39.5, "unit": "µM"}, {"measurement": "CC25", "setting": "[2]", "value": 27, "unit": "µg/mL"}, {"measurement": "IC50", "setting": "[3]", "value": 20, "unit": "µg/mL"}, {"measurement": "MIC", "setting": "[4]", "value": 16, "unit": "µg/mL"}, {"measurement": "CC25", "setting": "[5]", "value": "inactive"}]}
{"smiles": "CCN(CC)C(=O)OCC1CN(c2c(F)cc3c(=O)c(C(=O)O)cn(C4CC4)c3c2OC)CCN1", "note": "(stereo not drawn)", "values": [{"measurement": "IC50", "setting": "[1]", "value": 102, "unit": "µM"}, {"measurement": "CC25", "setting": "[2]", "value": 60, "unit": "µg/mL"}, {"measurement": "IC50", "setting": "[3]", "value": 20, "unit": "µg/mL"}, {"measurement": "MIC", "setting": "[4]", "value": 32, "unit": "µg/mL"}, {"measurement": "CC25", "setting": "[5]", "value": "inactive"}]}
{"smiles": "O=C(O)c1cn(C2CC2)c2cc(N3CCNC(C(=O)O)C3)c(F)cc2c1=O", "note": "(stereo not drawn)", "values": [{"measurement": "IC50", "setting": "[1]", "value": 53.3, "unit": "µM"}, {"measurement": "CC25", "setting": "[2]", "value": 30, "unit": "µg/mL"}, {"measurement": "IC50", "setting": "[3]", "value": 30, "unit": "µg/mL"}, {"measurement": "MIC", "setting": "[4]", "value": 32, "unit": "µg/mL"}, {"measurement": "CC25", "setting": "[5]", "value": "inactive"}]}
{"smiles": "CCCCNC(=O)OCC1CN(c2cc3c(cc2F)c(=O)c(C(=O)O)cn3C2CC2)CCN1", "note": "(stereo not drawn)", "values": [{"measurement": "IC50", "setting": "[1]", "value": 65.1, "unit": "µM"}, {"measurement": "CC25", "setting": "[6]", "value": "inactive"}, {"measurement": "CC25", "setting": "[2]", "value": 30, "unit": "µg/mL"}, {"measurement": "IC50", "setting": "[3]", "value": 22, "unit": "µg/mL"}, {"measurement": "MIC", "setting": "[4]", "value": 16, "unit": "µg/mL"}, {"measurement": "CC25", "setting": "[5]", "value": "inactive"}]}
